In ChEMBL document CHEMBL4689842, “EUbOPEN Chemogenomics Library wave 1” (2021):

Tested on: HEK-293T
Experiment: Multiplex assay against HEK293T;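 on Population Tubulin-Different-Phenotype (%): share of the cells with healthy nuclei that show this phenotype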
Assay type: toxicity, cell-based
Settings: human
Summary of the method: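 On a CQ1 microscope at 37°C and 5% CO2, live cells were imaged after compound addition. They had been stained at seeding with Hoechst33342, BioTracker Green Microtubule Cytoskeleton Dye, MitoTracker Red and Annexin V Alexa Fluor 680. CellPathfinder machine-learning gating assigned cells to Hoechst high-intensity objects or normal cells, normal cells to healthy, pyknosed or fragmented nuclei, and pyknosed cells to mitotic or apoptotic. Tubulin, mitochondrial-mass and membrane-permeability phenotypes are per cents of healthy-nucleus cells.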

[1] = 12 h, 1 µM, compound concentration 1 uM, replicate 1
[2] = 12 h, 1 µM, compound concentration 1 uM, replicate 2
[3] = 12 h, 10 µM, compound concentration 10 uM, replicate 1
[4] = 12 h, 10 µM, compound concentration 10 uM, replicate 2
[5] = 24 h, 1 µM, compound concentration 1 uM, replicate 1
[6] = 24 h, 1 µM, compound concentration 1 uM, replicate 2
[7] = 24 h, 10 µM, compound concentration 10 uM, replicate 1
[8] = 24 h, 10 µM, compound concentration 10 uM, replicate 2
[9] = 48 h, 1 µM, compound concentration 1 uM, replicate 1
[10] = 48 h, 1 µM, compound concentration 1 uM, replicate 2
[11] = 48 h, 10 µM, compound concentration 10 uM, replicate 1
[12] = 48 h, 10 µM, compound concentration 10 uM, replicate 2

Cc1cn(-c2cc(NC(=O)c3ccc(C)c(Nc4nccc(-c5cccnc5)n4)c3)cc(C(F)(F)F)c2)cn1 [NILOTINIB]
Population Apoptotic (%) [1]: 65%
Population Fragmented Nuclei (%) [1]: 10%
Population Hoechst High Intensity Objects (%) [1]: 17%
Population Membrane Permeable-Phenotype (%) [1]: 2%
Population Mitochondria Different-Phenotype (%) [1]: 92%
Population Mitotic Cells (%) [1]: 34%
Population Normal (%) [1]: 82%
Population Pyknosed Nuclei (%) [1]: 51%
Population Tubulin-Different-Phenotype (%) [1]: 98%
Total Cell Count [1]: 215
Population Apoptotic (%) [2]: 21%
Population Fragmented Nuclei (%) [2]: 7%
Population Healthy Nuclei (%) [2]: 37%
Population Hoechst High Intensity Objects (%) [2]: 6%
Population Membrane Permeable-Phenotype (%) [2]: 10%
Population Mitochondria Different-Phenotype (%) [2]: 10%
Population Mitotic Cells (%) [2]: 78%
Population Normal (%) [2]: 93%
Population Pyknosed Nuclei (%) [2]: 55%
Population Tubulin-Different-Phenotype (%) [2]: 15%
Total Cell Count [2]: 164
Population Apoptotic (%) [3]: 91%
Population Fragmented Nuclei (%) [3]: 54%
Population Healthy Nuclei (%) [3]: 12%
Population Hoechst High Intensity Objects (%) [3]: 48%
Population Membrane Permeable-Phenotype (%) [3]: 6%
Population Mitochondria Different-Phenotype (%) [3]: 61%
Population Mitotic Cells (%) [3]: 8%
Population Normal (%) [3]: 51%
Population Pyknosed Nuclei (%) [3]: 32%
Population Tubulin-Different-Phenotype (%) [3]: 59%
Total Cell Count [3]: 738
Population Apoptotic (%) [4]: 38%
Population Fragmented Nuclei (%) [4]: 9%
Population Healthy Nuclei (%) [4]: 32%
Population Hoechst High Intensity Objects (%) [4]: 3%
Population Membrane Permeable-Phenotype (%) [4]: 3%
Population Mitochondria Different-Phenotype (%) [4]: 71%
Population Mitotic Cells (%) [4]: 62%
Population Normal (%) [4]: 96%
Population Pyknosed Nuclei (%) [4]: 57%
Population Tubulin-Different-Phenotype (%) [4]: 80%
Total Cell Count [4]: 179
Population Apoptotic (%) [5]: 69%
Population Fragmented Nuclei (%) [5]: 14%
Population Healthy Nuclei (%) [5]: 39%
Population Hoechst High Intensity Objects (%) [5]: 15%
Population Membrane Permeable-Phenotype (%) [5]: 1%
Population Mitochondria Different-Phenotype (%) [5]: 98%
Population Mitotic Cells (%) [5]: 30%
Population Normal (%) [5]: 84%
Population Pyknosed Nuclei (%) [5]: 46%
Population Tubulin-Different-Phenotype (%) [5]: 94%
Total Cell Count [5]: 213
Population Apoptotic (%) [6]: 18%
Population Fragmented Nuclei (%) [6]: 7%
Population Healthy Nuclei (%) [6]: 56%
Population Hoechst High Intensity Objects (%) [6]: 4%
Population Membrane Permeable-Phenotype (%) [6]: 8%
Population Mitochondria Different-Phenotype (%) [6]: 23%
Population Mitotic Cells (%) [6]: 81%
Population Normal (%) [6]: 95%
Population Pyknosed Nuclei (%) [6]: 35%
Population Tubulin-Different-Phenotype (%) [6]: 38%
Total Cell Count [6]: 212
Population Apoptotic (%) [7]: 87%
Population Fragmented Nuclei (%) [7]: 64%
Population Healthy Nuclei (%) [7]: 11%
Population Hoechst High Intensity Objects (%) [7]: 50%
Population Membrane Permeable-Phenotype (%) [7]: 1%
Population Mitochondria Different-Phenotype (%) [7]: 50%
Population Mitotic Cells (%) [7]: 12%
Population Normal (%) [7]: 49%
Population Pyknosed Nuclei (%) [7]: 24%
Population Tubulin-Different-Phenotype (%) [7]: 51%
Total Cell Count [7]: 958
Population Apoptotic (%) [8]: 41%
Population Fragmented Nuclei (%) [8]: 5%
Population Healthy Nuclei (%) [8]: 57%
Population Hoechst High Intensity Objects (%) [8]: 2%
Population Membrane Permeable-Phenotype (%) [8]: 5%
Population Mitochondria Different-Phenotype (%) [8]: 68%
Population Mitotic Cells (%) [8]: 58%
Population Normal (%) [8]: 97%
Population Pyknosed Nuclei (%) [8]: 36%
Population Tubulin-Different-Phenotype (%) [8]: 85%
Total Cell Count [8]: 209
Population Apoptotic (%) [9]: 64%
Population Fragmented Nuclei (%) [9]: 17%
Population Healthy Nuclei (%) [9]: 31%
Population Hoechst High Intensity Objects (%) [9]: 19%
Population Membrane Permeable-Phenotype (%) [9]: 1%
Population Mitochondria Different-Phenotype (%) [9]: 88%
Population Mitotic Cells (%) [9]: 36%
Population Normal (%) [9]: 80%
Population Pyknosed Nuclei (%) [9]: 50%
Population Tubulin-Different-Phenotype (%) [9]: 85%
Total Cell Count [9]: 244
Population Apoptotic (%) [10]: 16%
Population Fragmented Nuclei (%) [10]: 4%
Population Healthy Nuclei (%) [10]: 80%
Population Hoechst High Intensity Objects (%) [10]: 3%
Population Membrane Permeable-Phenotype (%) [10]: 9%
Population Mitochondria Different-Phenotype (%) [10]: 9%
Population Mitotic Cells (%) [10]: 83%
Population Normal (%) [10]: 96%
Population Pyknosed Nuclei (%) [10]: 14%
Population Tubulin-Different-Phenotype (%) [10]: 38%
Total Cell Count [10]: 337
Population Apoptotic (%) [11]: 84%
Population Fragmented Nuclei (%) [11]: 64%
Population Healthy Nuclei (%) [11]: 14%
Population Hoechst High Intensity Objects (%) [11]: 52%
Population Membrane Permeable-Phenotype (%) [11]: 0%
Population Mitochondria Different-Phenotype (%) [11]: 34%
Population Mitotic Cells (%) [11]: 15%
Population Normal (%) [11]: 47%
Population Pyknosed Nuclei (%) [11]: 20%
Population Tubulin-Different-Phenotype (%) [11]: 32%
Total Cell Count [11]: 1138
Population Apoptotic (%) [12]: 41%
Population Fragmented Nuclei (%) [12]: 7%
Population Healthy Nuclei (%) [12]: 69%
Population Hoechst High Intensity Objects (%) [12]: 1%
Population Membrane Permeable-Phenotype (%) [12]: 1%
Population Mitochondria Different-Phenotype (%) [12]: 61%
Population Mitotic Cells (%) [12]: 58%
Population Normal (%) [12]: 98%
Population Pyknosed Nuclei (%) [12]: 23%
Population Tubulin-Different-Phenotype (%) [12]: 84%
Total Cell Count [12]: 290
